In ChEMBL document CHEMBL1156144, “Biaryl ethers as novel non-nucleoside reverse transcriptase inhibitors with improved potency against key mutant viruses” (J Med Chem, 2009):

Experiments:
[1] = Inhibition of RNA-dependent DNA polymerase activity of wild type HIV reverse transcriptase assessed as BrdU incorporation by standard ECL assay; parameters: species or system Human immunodeficiency virus
In short: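 Purified recombinant wild-type RT polymerase activity was measured using a 500-nt heteropolymeric RNA template and a biotinylated DNA primer. BrdU incorporation was detected with a ruthenylated anti-BrdU antibody by electrochemiluminescence. Ki is the geometric mean of at least two determinations, each within 25% of the mean.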

[2] = target: Human immunodeficiency virus type 1 reverse transcriptase (Human immunodeficiency virus 1, UniProt Q72547, K103N); assay: Inhibition of RNA-dependent DNA polymerase activity of recombinant HIV reverse transcriptase K103N mutant assessed as BrdU incorporation by standard ECL assay
[3] = system: Human immunodeficiency virus; assay: Antiviral activity against wild type HIV H9-3B infected in human MT2 cells assessed as inhibition of viral replication measuring p24 level after 3 days in presence of 10% fetal bovine serum; format: functional; conditions: Human immunodeficiency virus 1, MT2, Serum; read-out: CIC95
In short: (§1)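 Multiple-cycle spread assay in MT2 cells with wild-type H9IIIB virus. Cells were infected overnight at moi ≈ 0.01 without compound, washed, then cultured 3 days across varying compound concentrations in RPMI 1640 with 10% FBS or 50% NHS. p24 was measured in supernatants. CIC95 is the lowest concentration inhibiting replication ≥95%, as the geometric mean of ≥2 determinations.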

[4] = system: Human immunodeficiency virus; assay: Antiviral activity against wild type HIV H9-3B infected in human MT2 cells assessed as inhibition of viral replication measuring p24 level after 3 days in presence of 50% normal human serum; format: functional; conditions: Human immunodeficiency virus 1, H9-3B, 72 h, read-out: CIC95; in short: as §1
[5] = system: Human immunodeficiency virus; assay: Antiviral activity against HIV with reverse transcriptase K103N mutant infected in human MT2 cells assessed as inhibition of viral replication measuring p24 level after 3 days in presence of 10% fetal bovine serum; format: functional; conditions: Human immunodeficiency virus 1, MT2, Serum, 72 h; read-out: CIC95
In short: (§2)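 Multiple-cycle replication (Spread) assay in MT2 cells with H9IIIB-background mutant virus. Cells were infected overnight at moi ≈ 0.01 without compound, washed, then cultured 3 days across a range of compound concentrations in medium with 10% FBS. p24 was measured in supernatants. CIC95 is the lowest concentration inhibiting replication by ≥95%, reported as the geometric mean of ≥2 determinations.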

[6] = system: Human immunodeficiency virus; assay: Antiviral activity against HIV with reverse transcriptase Y181C mutant infected in human MT2 cells assessed as inhibition of viral replication measuring p24 level after 3 days in presence of 10% fetal bovine serum; format: functional; conditions: Human immunodeficiency virus 1, MT2, Serum, 72 h; read-out: CIC95; in short: as §2
[7] = system: Human immunodeficiency virus; assay: Antiviral activity against HIV with reverse transcriptase K103N/Y181C double mutant infected in human MT2 cells assessed as inhibition of viral replication measuring p24 level after 3 days in presence of 10% fetal bovine serum; format: functional; conditions: Human immunodeficiency virus 1, MT2, Serum, 72 h; read-out: CIC95; in short: as §2
[8] = Clearance in Sprague-Dawley rat at 2 mg/kg, iv; format: ADME, organism-based; parameters: dose 2 mg/kg, route intravenous; conditions: in vivo
[9] = Volume of distribution in Sprague-Dawley rat at 2 mg/kg, iv; format: ADME, organism-based; parameters: dose 2 mg/kg, route intravenous; conditions: in vivo
Rattus norvegicus = assay: AUC in Sprague-Dawley rat at 2 mg/kg, iv; format: ADME, organism-based, Plasma; parameters: dose 2 mg/kg, route intravenous; conditions: in vivo
[10] = Half life in Sprague-Dawley rat at 2 mg/kg, iv; format: ADME, organism-based; parameters: dose 2 mg/kg, route intravenous; conditions: in vivo
[11] = system: Human immunodeficiency virus; assay: Antiviral activity against HIV with reverse transcriptase MDRC4 mutant assessed as inhibition of viral replication; format: functional, organism-based; conditions: Human immunodeficiency virus 1
[12] = system: Human immunodeficiency virus; assay: Antiviral activity against HIV with reverse transcriptase CNDO mutant assessed as inhibition of viral replication; format: functional, organism-based; conditions: Human immunodeficiency virus 1
[13] = system: Human immunodeficiency virus; assay: Antiviral activity against HIV with reverse transcriptase L100I mutant assessed as inhibition of viral replication; format: functional, organism-based; conditions: Human immunodeficiency virus 1
[14] = system: Human immunodeficiency virus; assay: Antiviral activity against HIV with reverse transcriptase K103N mutant assessed as inhibition of viral replication; format: functional, organism-based; conditions: Human immunodeficiency virus 1
[15] = system: Human immunodeficiency virus; assay: Antiviral activity against HIV with reverse transcriptase Y181C mutant assessed as inhibition of viral replication; format: functional, organism-based; conditions: Human immunodeficiency virus 1
[16] = system: Human immunodeficiency virus; assay: Antiviral activity against HIV with reverse transcriptase Y188L mutant assessed as inhibition of viral replication; format: functional, organism-based; conditions: Human immunodeficiency virus 1
[17] = system: Human immunodeficiency virus; assay: Antiviral activity against HIV with reverse transcriptase G190A mutant assessed as inhibition of viral replication; format: functional, organism-based; conditions: Human immunodeficiency virus 1
[18] = system: Human immunodeficiency virus; assay: Antiviral activity against HIV with reverse transcriptase G190S mutant assessed as inhibition of viral replication; format: functional, organism-based; conditions: Human immunodeficiency virus 1
[19] = system: Human immunodeficiency virus; assay: Antiviral activity against HIV with reverse transcriptase L100I/K103N double mutant assessed as inhibition of viral replication; format: functional, organism-based; conditions: Human immunodeficiency virus 1
[20] = system: Human immunodeficiency virus; assay: Antiviral activity against HIV with reverse transcriptase K103N/Y181C double mutant assessed as inhibition of viral replication; format: functional, organism-based; conditions: Human immunodeficiency virus 1
[21] = system: Human immunodeficiency virus; assay: Antiviral activity against HIV with reverse transcriptase K103N/G190A double mutant assessed as inhibition of viral replication; format: functional, organism-based; conditions: Human immunodeficiency virus 1
[22] = system: Human immunodeficiency virus; assay: Antiviral activity against HIV with reverse transcriptase Y181C/G190A double mutant assessed as inhibition of viral replication; format: functional, organism-based; conditions: Human immunodeficiency virus 1
[23] = system: Human immunodeficiency virus; assay: Antiviral activity against HIV with reverse transcriptase K103N/P225H double mutant assessed as inhibition of viral replication; format: functional, organism-based; conditions: Human immunodeficiency virus 1
[24] = system: Human immunodeficiency virus; assay: Antiviral activity against HIV with reverse transcriptase K101E/G190A double mutant assessed as inhibition of viral replication; format: functional, organism-based; conditions: Human immunodeficiency virus 1
[25] = system: Human immunodeficiency virus; assay: Antiviral activity against HIV with reverse transcriptase K101E/Y181C/G190A mutant assessed as inhibition of viral replication; format: functional, organism-based; conditions: Human immunodeficiency virus 1
[26] = system: Human immunodeficiency virus; assay: Antiviral activity against HIV with reverse transcriptase K103N/Y181C/G190A mutant assessed as inhibition of viral replication; format: functional, organism-based; conditions: Human immunodeficiency virus 1
[27] = system: Human immunodeficiency virus; assay: Antiviral activity against HIV with reverse transcriptase V106A/G190A/F227L mutant assessed as inhibition of viral replication; format: functional, organism-based; conditions: Human immunodeficiency virus 1
[28] = system: Human immunodeficiency virus; assay: Antiviral activity against HIV with reverse transcriptase MDRC4 mutant assessed as inhibition of viral replication relative to wild type; format: functional
[29] = system: Human immunodeficiency virus; assay: Antiviral activity against HIV with reverse transcriptase CNDO mutant assessed as inhibition of viral replication relative to wild type; format: functional
[30] = system: Human immunodeficiency virus; assay: Antiviral activity against HIV with reverse transcriptase L100I mutant assessed as inhibition of viral replication relative to wild type; format: functional
[31] = system: Human immunodeficiency virus; assay: Antiviral activity against HIV with reverse transcriptase K103N mutant assessed as inhibition of viral replication relative to wild type; format: functional
[32] = system: Human immunodeficiency virus; assay: Antiviral activity against HIV with reverse transcriptase Y181C mutant assessed as inhibition of viral replication relative to wild type; format: functional
[33] = system: Human immunodeficiency virus; assay: Antiviral activity against HIV with reverse transcriptase Y188L mutant assessed as inhibition of viral replication relative to wild type; format: functional
[34] = system: Human immunodeficiency virus; assay: Antiviral activity against HIV with reverse transcriptase G190A mutant assessed as inhibition of viral replication relative to wild type; format: functional
[35] = system: Human immunodeficiency virus; assay: Antiviral activity against HIV with reverse transcriptase G190S mutant assessed as inhibition of viral replication relative to wild type; format: functional
[36] = system: Human immunodeficiency virus; assay: Antiviral activity against HIV with reverse transcriptase L100I/K103N double mutant assessed as inhibition of viral replication relative to wild type; format: functional
[37] = system: Human immunodeficiency virus; assay: Antiviral activity against HIV with reverse transcriptase K103N/Y181C double mutant assessed as inhibition of viral replication relative to wild type; format: functional
[38] = system: Human immunodeficiency virus; assay: Antiviral activity against HIV with reverse transcriptase K103N/G190A double mutant assessed as inhibition of viral replication relative to wild type; format: functional
[39] = system: Human immunodeficiency virus; assay: Antiviral activity against HIV with reverse transcriptase Y181C/G190A double mutant assessed as inhibition of viral replication relative to wild type; format: functional
[40] = system: Human immunodeficiency virus; assay: Antiviral activity against HIV with reverse transcriptase K103N/P225H double mutant assessed as inhibition of viral replication relative to wild type; format: functional
[41] = system: Human immunodeficiency virus; assay: Antiviral activity against HIV with reverse transcriptase K101E/G190A double mutant assessed as inhibition of viral replication relative to wild type; format: functional
[42] = system: Human immunodeficiency virus; assay: Antiviral activity against HIV with reverse transcriptase K101E/Y181C/G190A mutant assessed as inhibition of viral replication relative to wild type; format: functional
[43] = system: Human immunodeficiency virus; assay: Antiviral activity against HIV with reverse transcriptase K103N/Y181C/G190A mutant assessed as inhibition of viral replication relative to wild type; format: functional
[44] = system: Human immunodeficiency virus; assay: Antiviral activity against HIV with reverse transcriptase V106A/G190A/F227L mutant assessed as inhibition of viral replication relative to wild type; format: functional

Work on `N#Cc1cc(Cl)cc(Oc2cc(OCc3noc4nc(N)ccc34)ccc2Cl)c1` yielded a Ki [1] of 0.0003 µM, a Ki [2] of 0.0004 µM and an IC95 [3] of 0.011 µM. It also gave an IC95 [4] of 0.034 µM, an IC95 [5] of 0.034 µM and an IC95 [6] of 0.093 µM. For the same molecule, the IC95 [7] was 0.278 µM, the clearance [8] was 93.4 mL/min/kg and the Vd [9] was 44.7 L/kg. The AUC (Rattus norvegicus) was 0.8 µM and the half-life [10] was 5.8 h.
`N#Cc1cc(Cl)cc(Oc2cc(OCc3noc4nc(-n5ccnc5)ccc34)ccc2Cl)c1` gave a Ki [1] of 0.0002 µM, a Ki [2] of 0.0008 µM and an IC95 [3] of 0.033 µM. The IC95 [4] was 0.309 µM, the IC95 [5] was 0.103 µM and the IC95 [6] was 0.278 µM. It also gave an IC95 [7] of 0.833 µM, a clearance [8] of 26.9 mL/min/kg and a Vd [9] of 2.2 L/kg. The AUC (Rattus norvegicus) was 0.7 µM and the half-life [10] was 1.7 h.
Work on `O=C1Nc2ccc(Cl)cc2[C@@](C#CC2CC2)(C(F)(F)F)O1` [EFAVIRENZ] yielded an IC50 [11] of 0.008 µM, an IC50 [12] of 0.0005 µM and an IC50 [13] of 0.021 µM. For the same molecule, the IC50 [14] was 0.0168 µM, the IC50 [15] was 0.0011 µM and the IC50 [16] was 0.124 µM. It also gave an IC50 [17] of 0.0036 µM, an IC50 [18] of 0.115 µM and an IC50 [19] greater than 0.5 µM. It also gave an IC50 [20] of 0.0278 µM, an IC50 [21] of 0.141 µM and an IC50 [22] of 0.0077 µM. The IC50 [23] was 0.153 µM, the IC50 [24] was 0.0174 µM and the IC50 [25] was 0.106 µM. The IC50 [26] was greater than 0.5 µM, the IC50 [27] was greater than 0.5 µM and the “fold change (FC)” value [28] was 16. The “fold change (FC)” value [29] was 1, the “fold change (FC)” value [30] was 42 and the “fold change (FC)” value [31] was 33.6. The “fold change (FC)” value [32] was 2.2, the “fold change (FC)” value [33] was 248.6 and the “fold change (FC)” value [34] was 7.2. The “fold change (FC)” value [35] was 229, the “fold change (FC)” value [36] was greater than 454 and the “fold change (FC)” value [37] was 55.6. The “fold change (FC)” value [38] was 281.4, the “fold change (FC)” value [39] was 15.4 and the “fold change (FC)” value [40] was 306.2. The “fold change (FC)” value [41] was 34.8, the “fold change (FC)” value [42] was 213 and the “fold change (FC)” value [43] was greater than 454. The “fold change (FC)” value [44] was greater than 454.
In the case of `N#Cc1cc(Cl)cc(Oc2cc(OCc3noc4nc(N)ccc34)cc(F)c2Cl)c1`, the Ki [1] is reported as 0.0002 µM, the Ki [2] is reported as 0.0008 µM and the IC95 [3] is reported as 0.011 µM. The IC95 [4] was 0.103 µM, the IC95 [5] was 0.103 µM and the IC95 [6] was 0.031 µM. For the same molecule, the IC95 [7] was 0.833 µM, the clearance [8] was 44.9 mL/min/kg and the Vd [9] was 5.1 L/kg. For the same molecule, the AUC (Rattus norvegicus) was 0.4 µM and the half-life [10] was 1.9 h.
`N#Cc1cc(Cl)cc(Oc2cc(OCc3noc4nc(N5CCCCC5)ccc34)ccc2Cl)c1` showed a Ki [1] of 0.0022 µM, a Ki [2] of 0.0072 µM and an IC95 [3] greater than 8.33 µM. For the same molecule, the IC95 [5] was greater than 8.33 µM and the IC95 [6] was greater than 8.33 µM.
